Results reported in ChEMBL document CHEMBL1122229, “alpha-adrenoreceptor reagents. 1. Synthesis of some 1,4-benzodioxans as selective presynaptic alpha 2-adrenoreceptor antagonists and potential antidepressants” (J Med Chem, 1983).
The source made the active and inactive calls. The rule behind the calls is not given here.

Key:
[1] = biological target: T1, Adrenergic receptor alpha-2 (Rattus norvegicus) (UniProt P22086+P19328+P22909); experiment: In vitro presynaptic antagonist potency at alpha-2 adrenergic receptor in rat or mouse vas deferens relative to compound 5 (RX781094); assay type: functional, tissue-based
Procedure, shortened: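 Prostatic halves of rat vas deferens (male Sprague–Dawley rats, 200–250 g; Krebs, 30 °C, 95% O2/5% CO2; 3-ms, 40 V, 0.1 Hz field pulses) or mouse vas deferens (Mg-free Krebs, 30 °C; 3-ms pulses, 0.1 Hz, 100–140 V) were used, with isometric twitch recording. […] The concentration giving 50% reversal was compared with the RX781094 standard in the same tissue.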

[2] = Ratio of pA2 value against alpha2 to alpha-1 adrenoceptor
Procedure, shortened: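 α2/α1 selectivity was taken as the antilog of the difference between the pA2 values at α2- and α1-adrenoreceptors.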

[3] = biological target: T2, Adrenergic receptor alpha-1 (Rattus norvegicus) (UniProt P15823+P23944+P43140); experiment: In vitro postsynaptic antagonist potency at alpha-1-adrenoceptor in rat anococcygeus relative to compound 5 (RX781094); assay type: functional
[4] = biological target: T1, Adrenergic receptor alpha-2 (Rattus norvegicus); experiment: In vitro presynaptic agonist potency at alpha-2 adrenergic receptor in rat or mouse vas deferens relative to clonidine; IA means inactive; assay type: functional, tissue-based
Procedure, shortened: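 Field-stimulated rat or mouse vas deferens (Krebs, 30 °C, 95% O2/5% CO2, 3-ms pulses at 0.1 Hz) with isometric twitch recording. […] Standard dose-response curves were run before and after the analogue's curve.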

[5] = biological target: T2, Adrenergic receptor alpha-1 (Rattus norvegicus); experiment: In vitro postsynaptic agonist potency at alpha-1 adrenergic receptor in rat anococcygeus muscle relative to phenylephrine; assay type: functional, tissue-based
[6] = biological target: T3, Adrenergic receptor alpha-2 (Rattus norvegicus, UniProt P22086+P19328+P22909); experiment: Alpha-2 adrenergic receptor pA2 value against clonidine in vitro experiment in rat vas deferens; assay type: tissue-based
T3 sequence (P22086 whole entry): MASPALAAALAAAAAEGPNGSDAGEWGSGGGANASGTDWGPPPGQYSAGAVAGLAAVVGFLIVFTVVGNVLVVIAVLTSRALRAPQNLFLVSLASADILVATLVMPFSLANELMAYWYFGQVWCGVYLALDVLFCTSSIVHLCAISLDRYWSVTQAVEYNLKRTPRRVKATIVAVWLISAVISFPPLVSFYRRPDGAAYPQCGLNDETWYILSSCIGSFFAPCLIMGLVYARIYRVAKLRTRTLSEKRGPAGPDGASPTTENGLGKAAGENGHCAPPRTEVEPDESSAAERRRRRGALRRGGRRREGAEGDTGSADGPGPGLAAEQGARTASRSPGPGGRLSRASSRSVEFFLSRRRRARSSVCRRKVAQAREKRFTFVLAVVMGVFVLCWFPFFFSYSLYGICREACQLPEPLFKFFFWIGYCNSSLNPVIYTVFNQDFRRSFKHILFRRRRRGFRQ
T3 sequence (P19328 whole entry): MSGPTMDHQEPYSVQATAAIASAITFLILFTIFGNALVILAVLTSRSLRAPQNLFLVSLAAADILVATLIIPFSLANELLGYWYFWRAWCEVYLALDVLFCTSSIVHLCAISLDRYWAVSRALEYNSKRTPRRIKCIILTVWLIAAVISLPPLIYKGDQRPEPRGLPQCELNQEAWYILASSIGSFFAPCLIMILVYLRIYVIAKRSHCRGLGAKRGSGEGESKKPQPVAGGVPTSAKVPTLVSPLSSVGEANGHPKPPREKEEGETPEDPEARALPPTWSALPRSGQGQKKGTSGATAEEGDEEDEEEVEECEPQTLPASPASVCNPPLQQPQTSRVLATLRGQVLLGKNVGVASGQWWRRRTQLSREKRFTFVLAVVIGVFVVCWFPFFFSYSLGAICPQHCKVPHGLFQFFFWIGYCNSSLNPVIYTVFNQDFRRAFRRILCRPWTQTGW
T3 sequence (P22909 whole entry): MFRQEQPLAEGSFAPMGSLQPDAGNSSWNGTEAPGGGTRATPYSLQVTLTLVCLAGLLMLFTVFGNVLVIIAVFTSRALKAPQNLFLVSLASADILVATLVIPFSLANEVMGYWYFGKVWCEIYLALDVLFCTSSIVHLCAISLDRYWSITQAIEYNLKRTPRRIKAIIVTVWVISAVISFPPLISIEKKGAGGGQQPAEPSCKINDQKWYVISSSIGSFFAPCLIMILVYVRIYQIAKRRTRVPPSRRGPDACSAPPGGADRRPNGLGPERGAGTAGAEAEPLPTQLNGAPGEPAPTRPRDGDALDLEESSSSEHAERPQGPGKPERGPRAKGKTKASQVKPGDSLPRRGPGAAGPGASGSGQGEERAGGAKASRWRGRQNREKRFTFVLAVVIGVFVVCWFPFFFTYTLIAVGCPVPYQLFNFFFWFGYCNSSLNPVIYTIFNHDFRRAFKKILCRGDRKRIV
Procedure, shortened: (§1)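 pA2 was obtained by Arunlakshana–Schild analysis at postsynaptic α1 (anococcygeus) or presynaptic α2 (vas deferens) sites. Values are mean ± SEM of at least six experiments.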

[7] = biological target: T2, Adrenergic receptor alpha-1 (Rattus norvegicus); experiment: Ratio of presynaptic antagonist potency to postsynaptic antagonist potency; assay type: functional
[8] = biological target: T4, Adrenergic receptor alpha-1 (Rattus norvegicus, UniProt P15823+P23944+P43140); experiment: Alpha-1-adrenoceptor pA2 value against norepinephrine in vitro experiment in rat anococcygeus.; procedure, shortened: as §1
T4 sequence (P15823 whole entry): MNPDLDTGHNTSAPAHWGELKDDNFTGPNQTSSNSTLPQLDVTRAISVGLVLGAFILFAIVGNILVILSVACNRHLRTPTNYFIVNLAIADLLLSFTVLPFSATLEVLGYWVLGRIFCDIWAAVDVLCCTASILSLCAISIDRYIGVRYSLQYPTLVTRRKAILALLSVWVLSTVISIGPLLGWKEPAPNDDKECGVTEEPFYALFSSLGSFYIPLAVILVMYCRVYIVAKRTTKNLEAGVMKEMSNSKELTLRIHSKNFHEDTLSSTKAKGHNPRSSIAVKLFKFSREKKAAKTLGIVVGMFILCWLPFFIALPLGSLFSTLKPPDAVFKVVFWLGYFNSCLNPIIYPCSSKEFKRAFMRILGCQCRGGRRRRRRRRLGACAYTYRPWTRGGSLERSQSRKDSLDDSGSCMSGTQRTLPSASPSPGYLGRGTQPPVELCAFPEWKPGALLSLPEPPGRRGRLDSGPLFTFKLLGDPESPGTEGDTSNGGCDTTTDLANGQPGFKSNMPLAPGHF
T4 sequence (P23944 whole entry): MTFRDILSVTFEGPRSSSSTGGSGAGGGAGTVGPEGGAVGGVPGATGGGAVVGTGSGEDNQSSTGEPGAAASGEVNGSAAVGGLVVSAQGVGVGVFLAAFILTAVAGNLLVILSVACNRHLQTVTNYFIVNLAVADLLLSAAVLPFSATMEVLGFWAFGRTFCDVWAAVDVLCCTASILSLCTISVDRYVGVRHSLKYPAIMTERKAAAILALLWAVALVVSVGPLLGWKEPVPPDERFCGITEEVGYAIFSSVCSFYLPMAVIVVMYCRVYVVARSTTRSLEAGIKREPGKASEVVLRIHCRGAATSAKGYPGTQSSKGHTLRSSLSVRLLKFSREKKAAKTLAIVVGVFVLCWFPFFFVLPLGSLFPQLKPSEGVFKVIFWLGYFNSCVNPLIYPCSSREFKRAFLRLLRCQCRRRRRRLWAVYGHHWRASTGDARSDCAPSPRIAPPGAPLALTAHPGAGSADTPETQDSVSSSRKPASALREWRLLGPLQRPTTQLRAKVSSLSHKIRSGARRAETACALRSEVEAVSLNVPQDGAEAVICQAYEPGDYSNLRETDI
T4 sequence (P43140 whole entry): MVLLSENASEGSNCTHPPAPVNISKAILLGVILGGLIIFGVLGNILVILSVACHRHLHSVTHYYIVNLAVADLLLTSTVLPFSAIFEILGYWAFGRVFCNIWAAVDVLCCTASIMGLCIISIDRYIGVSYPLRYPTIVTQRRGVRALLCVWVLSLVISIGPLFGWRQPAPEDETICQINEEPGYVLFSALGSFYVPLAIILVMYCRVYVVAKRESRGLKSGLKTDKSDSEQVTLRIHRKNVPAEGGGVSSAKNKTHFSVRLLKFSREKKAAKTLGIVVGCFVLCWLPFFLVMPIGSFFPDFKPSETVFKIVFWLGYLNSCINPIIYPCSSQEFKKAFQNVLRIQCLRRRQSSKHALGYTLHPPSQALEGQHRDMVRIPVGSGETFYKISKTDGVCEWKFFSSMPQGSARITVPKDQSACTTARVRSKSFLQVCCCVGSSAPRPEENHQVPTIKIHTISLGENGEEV

[9] = biological target: T2, Adrenergic receptor alpha-1 (Rattus norvegicus); experiment: In vitro postsynaptic antagonist potency at alpha-1 adrenergic receptor in rat anococcygeus relative to compound 5 (RX781094); assay type: functional
[10] = biological target: T4, Adrenergic receptor alpha-1; experiment: alpha-1 adrenergic receptor pA2 value against norepinephrine in vitro experiment in rat anococcygeus
[11] = biological target: T2, Adrenergic receptor alpha-1 (Rattus norvegicus); experiment: In vitro postsynaptic agonist potency at alpha-1 adrenergic receptor in rat anococcygeus muscle relative to phenylephrine; IA means inactive.; assay type: functional, tissue-based
Procedure, shortened: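 Rat anococcygeus muscle (male Sprague–Dawley rats, 200–250 g) suspended at 0.5 g initial tension in a 50-mL organ bath. […] Standard dose-response curves were run before and after the analogue's curve.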

[12] = Selectivity ratio of presynaptic antagonist potency to postsynaptic antagonist potency; assay type: functional
Procedure, shortened: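 Selectivity ratio is the antilog of the difference between pA2 values at presynaptic α2- and postsynaptic α1-adrenoreceptors. pA2 values were derived by the Arunlakshana–Schild method, each a mean ± SEM of at least six experiments.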

[13] = biological target: T4, Adrenergic receptor alpha-1; experiment: Alpha-1 adrenergic receptor pA2 value against norepinephrine in vitro experiment in rat anococcygeus.; procedure, shortened: as §1

| pA2 [10] | Structure (SMILES) | Antagonist potency [1] | Selectivity [2] | Antagonist potency [3] | Agonist potency [4] | Agonist potency [5] | pA2 [6] | Selectivity [7] | pA2 [8] | Antagonist potency [9] | Agonist potency [11] | Selectivity [12] | pA2 [13] |
| --- | --- | --- | --- | --- | --- | --- | --- | --- | --- | --- | --- | --- | --- |
|  | Cc1ccc2c(c1)OC(C1=NCCN1)CO2 (centres undefined) | 0.08 | 17 | 0.8 | inactive | 0.004 | 7.1 | 0.14 | 5.87 |  |  |  |  |
| 4.85 | CCn1ccnc1CC1COc2ccccc2O1 (centres undefined) [IMILOXAN] | 0.02 | 135 |  | inactive |  | 6.98 |  |  | 0.036 | inactive | 0.53 |  |
|  | Cc1ccc2c(c1)OCC(C1=NCCN1)O2 (centres undefined) | 0.08 | 30 |  | inactive |  | 7.56 | 0.21 |  | 0.4 | inactive |  | 6.17 |
